We go through one compound from ChEMBL document CHEMBL2331277, “Design, synthesis and pharmacological evaluation of omeprazole-like agents with anti-inflammatory activity” (2013).

The test system of experiment [1] is Rattus norvegicus. The experiment in a line: Antiulcerogenic activity in pylorus ligation-induced gastric ulcer Sprague-Dawley rat model assessed as stomach peptic activity measuring tyrosine release for 4 hrs at 7.2 mg/kg, po for 3 days (Rvb =5.70 +/-2.40 ug/ml ). It counts as functional. The gist of the method: (§1)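 Pylorus-ligated rat model as above (3-day oral dosing, 3.6 or 7.2 mg/kg, 5 h ligation). Gastric juice sample (0.1 ml) was incubated with 2.9 ml acid hemoglobin substrate (2.5 g/100 ml, pH 2.2) for 30 min at 37 °C. Reaction was stopped with ice-cold 0.6 M TCA and centrifuged. Liberated amino acids were read by Lowry, expressed as µg tyrosine/ml.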

For experiment [2], the system named is Rattus norvegicus. The experiment in a line: Antiulcerogenic activity in pylorus ligation-induced gastric ulcer Sprague-Dawley rat model assessed as stomach H+/K+-ATPase activity measuring Pi release per hour per mg protein at 3.6 mg/kg, po for 3 days (Rvb =11.44 +/-1.5 umol ). It counts as functional.
For experiment [3], the system named is Rattus norvegicus. The experiment in a line: Antiinflammatory activity against carrageenan-induced paw edema in Sprague-Dawley rat assessed as paw volume at 30 mg/kg, po measured 60 mins post challenge by plethysmometer (reference value: 0.90 +/- 0.03 ml). In kind it is functional.
The subject of experiment [4] is Rattus norvegicus. The experiment is described as follows: Antiinflammatory activity against carrageenan-induced paw edema in Sprague-Dawley rat assessed as inhibition of paw volume at 30 mg/kg, po measured 180 mins post challenge by plethysmometer. The note with it: 3 h. In kind it is functional.
The test system of experiment [5] is Rattus norvegicus. The experiment in a line: Antiinflammatory activity against carrageenan-induced paw edema in po dosed Sprague-Dawley rat assessed as inhibition of paw volume measured 180 mins post challenge by plethysmometer. It counts as functional, organism-based.
The test system of experiment [6] is Rattus norvegicus. The experiment is described as follows: Antiinflammatory activity against carrageenan-induced paw edema in Sprague-Dawley rat assessed as paw volume at 10 mg/kg, po measured 120 mins post challenge by plethysmometer (reference value: 1.13 +/- 0.04 ml). It counts as functional.
In experiment [7] the test system is Rattus norvegicus. The experiment is described as follows: Antiinflammatory activity against carrageenan-induced paw edema in Sprague-Dawley rat assessed as paw volume at 20 mg/kg, po measured 60 mins post challenge by plethysmometer (reference value: 0.90 +/- 0.03 ml). It counts as functional.
Experiment [8] deals with Rattus norvegicus. The experiment is described as follows: Antiinflammatory activity against carrageenan-induced paw edema in Sprague-Dawley rat assessed as paw volume at 20 mg/kg, po measured 120 mins post challenge by plethysmometer (reference value: 1.13 +/- 0.04 ml). It counts as functional.
The test system of experiment [9] is Rattus norvegicus. The experiment in a line: Antiinflammatory activity against carrageenan-induced paw edema in Sprague-Dawley rat assessed as inhibition of paw volume at 20 mg/kg, po measured 180 mins post challenge by plethysmometer. The note with it: 3 h. It counts as functional.
For experiment [10], the system named is Rattus norvegicus. The experiment in a line: Antiulcerogenic activity in pylorus ligation-induced gastric ulcer Sprague-Dawley rat model assessed as volume of gastric juice at 7.2 mg/kg, po for 3 days (Rvb =5.96 +/-0.80 ml ). It counts as functional.
For experiment [11], the system named is Rattus norvegicus. The experiment in a line: Antiinflammatory activity against carrageenan-induced paw edema in Sprague-Dawley rat assessed as inhibition of paw volume at 10 mg/kg, po measured 180 mins post challenge by plethysmometer. It counts as functional. To be noted: 3 h.
Experiment [12] deals with Rattus norvegicus. The experiment is described as follows: Antiinflammatory activity against carrageenan-induced paw edema in Sprague-Dawley rat assessed as paw volume at 10 mg/kg, po measured 60 mins post challenge by plethysmometer (reference value: 0.90 +/- 0.03 ml). In kind it is functional.
Experiment [13] deals with Mus musculus. The experiment is described as follows: Antiulcerogenic activity in ethanol-induced gastric ulcer Swiss albino mouse model assessed as inhibition of ulceration at 7.2 mg/kg administered intragastrically for 3 days relative to control. It counts as functional. The note with it: Stomach, po, 72 h, route intragastric. In short, it runs like this: (§2)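 Mice, n = 6 per group, given 3.6 or 7.2 mg/kg, omeprazole 3.6 mg/kg, or vehicle (0.25% w/v carboxymethyl cellulose) for 3 days. After a 24 h fast, 90% ethanol (10 ml/kg) was given intragastrically. Animals were killed 1 h later. Stomachs were opened along the greater curvature and lesion lengths measured under a microscope.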

The subject of experiment [14] is Rattus norvegicus. The experiment in a line: Antiulcerogenic activity in pylorus ligation-induced gastric ulcer Sprague-Dawley rat model assessed as pH of gastric juice at 3.6 mg/kg, po for 3 days (Rvb =2.60 +/-0.55 ). It counts as functional.
In experiment [15] the test system is Mus musculus. The experiment in a line: Antiulcerogenic activity in ethanol-induced gastric ulcer Swiss albino mouse model assessed as inhibition of ulceration at 3.6 mg/kg administered intragastrically for 3 days relative to control. It counts as functional. To be noted: Stomach, po, 72 h, route intragastric. The gist of the method:
as §2

Experiment [16] concerns Rattus norvegicus. The experiment is described as follows: Antiulcerogenic activity in pylorus ligation-induced gastric ulcer Sprague-Dawley rat model assessed as stomach peptic activity measuring tyrosine release for 4 hrs at 3.6 mg/kg, po for 3 days (Rvb =5.70 +/-2.40 ug/ml ). In kind it is functional. The gist of the method: as §1
The subject of experiment [17] is Rattus norvegicus. The experiment in a line: Antiulcerogenic activity in pylorus ligation-induced gastric ulcer Sprague-Dawley rat model assessed as pH of gastric juice at 7.2 mg/kg, po for 3 days (Rvb =2.60 +/-0.55 ). In kind it is functional.
For experiment [18], the system named is Rattus norvegicus. The experiment is described as follows: Antiulcerogenic activity in pylorus ligation-induced gastric ulcer Sprague-Dawley rat model assessed as stomach H+/K+-ATPase activity measuring Pi release per hour per mg protein at 7.2 mg/kg, po for 3 days (Rvb =11.44 +/-1.5 umol ). In kind it is functional.
In experiment [19] the test system is Mus musculus. The experiment is described as follows: Antiulcerogenic activity in ethanol-induced gastric ulcer Swiss albino mouse model assessed as lesion length at 3.6 mg/kg administered intragastrically for 3 days. In kind it is functional, Stomach. The note with it: route intragastric. In short, it runs like this:
as §2

The test system of experiment [20] is Rattus norvegicus. The experiment is described as follows: Antiulcerogenic activity in pylorus ligation-induced gastric ulcer Sprague-Dawley rat model assessed as volume of gastric juice at 3.6 mg/kg, po for 3 days (Rvb =5.96 +/-0.80 ml ). It counts as functional.
In experiment [21] the test system is Mus musculus. The experiment is described as follows: Antiulcerogenic activity in ethanol-induced gastric ulcer Swiss albino mouse model assessed as lesion length at 7.2 mg/kg administered intragastrically for 3 days. In kind it is functional, Stomach. To be noted: route intragastric. In short, it runs like this: as §2
Experiment [22] relates to Rattus norvegicus. The experiment in a line: Antiinflammatory activity against carrageenan-induced paw edema in Sprague-Dawley rat assessed as paw volume at 30 mg/kg, po measured 120 mins post challenge by plethysmometer (reference value: 1.13 +/- 0.04 ml). In kind it is functional.

With `COc1ccnc(CNc2ccc3[nH]c(C)nc3c2)c1OC`, the Activity in the experiment on Rattus norvegicus [1] worked out at 4.74 µg/mL; in the experiment on Rattus norvegicus [2], 7.91 µmol; with Rattus norvegicus [3] it was 0.65 mL; in the experiment on Rattus norvegicus [6] it was 0.88 mL; in the experiment with Rattus norvegicus [7], 0.7 mL; in the experiment on Rattus norvegicus [8] it was 0.69 mL. For the same compound, the Activity with Rattus norvegicus [10] is 2.6 mL; with Rattus norvegicus [12] it was 0.7 mL; in the experiment on Rattus norvegicus [16] it was 5.02 µg/mL; with Rattus norvegicus [18], 6.88 µmol; in the experiment on Mus musculus [19], 88 mm; in the experiment with Rattus norvegicus [20] it was 2.98 mL. The Activity in the experiment on Mus musculus [21] was 67 mm; with Rattus norvegicus [22], 0.65 mL. The inhibition in vivo at 30 mg/kg in the experiment on Rattus norvegicus [4] was 61%. The inhibition entry in the experiment with Rattus norvegicus [5] is “Dose-dependent effect”. Moreover, the inhibition in vivo at 20 mg/kg in the experiment with Rattus norvegicus [9] was determined as 57%. In the experiment with Rattus norvegicus [11], the inhibition in vivo at 10 mg/kg is 15%. Besides, in the experiment with Mus musculus [13], the inhibition in vivo at 7.2 mg/kg is 46.8%. Besides, the pH in the experiment on Rattus norvegicus [14] stood at 3.64; with Rattus norvegicus [17], 4.01. The inhibition in vivo at 3.6 mg/kg with Mus musculus [15] came out at 30%.
